Results taken from ChEMBL document CHEMBL1125251, “4'-Hydroxy-3-methoxyflavones with potent antipicornavirus activity” (J Med Chem, 1991).
In brackets after ≈: the same amount, converted by molar mass.

Columns and labels:
[1] = species: Rattus norvegicus; test: Mutagenicity evaluated by calculating number of revertants using Salmonella Typhimurium strain TA 100 (0.25 mg/plate) without S9 mix from rat liver according to the plate incorporation assay.; type: functional
Procedure, shortened: (§1)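 Ames plate incorporation assay with Salmonella typhimurium TA98 or TA100, without S9, at 0.25 mg/plate. Revertants per plate were counted on duplicate plates per dose. Quercetin was the standard mutagen.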

[2] = species: Rattus norvegicus; test: Mutagenicity evaluated by calculating number of revertants using Salmonella Typhimurium strain TA 98 (0.25 mg/plate) without S9 mix from rat liver; type: functional; procedure, shortened: as §1
[3] = test system: Enterovirus C; test: The ratio of the poliovirus viral titer of the virus control (reduction factor) to the viral titer in the presence of the maximal non-toxic dose (RF MNTD); type: functional
Procedure, shortened: (§2)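 Poliovirus type 1 Brunhilde 1A/S3 in Vero monolayers. Serial 10-fold virus dilutions adsorbed 1 h at 37 °C, then serial 2-fold compound dilutions were added. Incubated at 37 °C and scored for CPE by light microscopy, with a 3-day readout. Titer reduction is control/treated TCD50/mL. ED99 is the minimum concentration inhibiting 99% of virus. Virus, cell and compound controls were included.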

[4] = test system: Enterovirus C; test: Minimal dose which produces titer reduction at 10 ug/mL (mD RF10e3); type: functional
[5] = test system: Enterovirus C; test: Minimum drug concentration at which 99% of the polio virus is inhibited; type: functional; procedure, shortened: as §2
[6] = test system: Enterovirus C; test: Maximal non-toxic dose (MNTD) that shows antiviral activity.; type: functional
Procedure, shortened: (§3)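 End-point titration. Poliovirus type 1 Brunhilde was run in Vero cells at 37 °C with a 3-day read. Rhinovirus 15 was run in human skin fibroblasts at 33 °C with a 7-day read. Monolayers got serial 10-fold virus dilutions and adsorbed 1 h at 37 °C, then serial 2-fold compound dilutions (DMSO stock in maintenance medium). CPE was read by light microscopy. RF = control titer (TCD50/mL) / titer at maximal nontoxic dose.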

[7] = Cytotoxic dose at which 50% growth of normal cells is inhibited; type: cell-based; details: chlorocebus sabaeus, Vero cells; read-out: CyD50
Procedure, shortened: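 Cell-growth cytotoxicity in Vero cells or human skin fibroblasts. Serial 2-fold dilutions in M-199 with 6% newborn calf serum were added in quadruplicate to 10⁶ cells and held 6 days at 37 °C. Cells were trypsinized, counted and reseeded with compound, repeated five times. Generation time was calculated per concentration. CyD50 = lowest concentration at least doubling generation time versus untreated cells.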

[8] = species: Rattus norvegicus; test: Compound was evaluated for the mutagenicity by calculating number of revertants using Salmonella Typhimurium strain TA 98 (2.5 mg/plate) with S9 mix from rat liver; type: functional
Procedure, shortened: (§4)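 Ames plate incorporation assay with Salmonella typhimurium TA 98 or TA 100, with or without rat liver S9 (20 µL S9 per plate). S9 came from male Wistar rats induced with phenobarbital (0.1% in drinking water) plus β-naphthoflavone (80 mg/kg ip on day 5 in corn oil), fasted 24 h and killed on day 7. Revertants per plate counted on duplicate plates per dose.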

[9] = species: Rattus norvegicus; test: Mutagenicity evaluated by calculating number of revertants using Salmonella Typhimurium strain TA 100 (0.25 mg/plate) with S9 mix from rat liver; type: functional; procedure, shortened: as §4
[10] = species: Rattus norvegicus; test: Mutagenicity evaluated by calculating number of revertants using Salmonella Typhimurium strain TA 100 (2.5 mg/plate) with S9 mix from rat liver; type: functional; procedure, shortened: as §4
[11] = species: Rattus norvegicus; test: Mutagenicity evaluated by calculating number of revertants using Salmonella Typhimurium strain TA 100 (2.5 mg/plate) without S9 mix from rat liver; type: functional; procedure, shortened: as §4
[12] = species: Rattus norvegicus; test: Mutagenicity evaluated by calculating number of revertants using Salmonella Typhimurium strain TA 98 (2.5 mg/plate) without S9 mix from rat liver according to the plate incorporation assay.; type: functional; procedure, shortened: as §4
[13] = species: Rattus norvegicus; test: Compound was evaluated for the mutagenicity by calculating number of revertants using Salmonella Typhimurium strain TA 98 (0.25 mg/plate) with S9 mix from rat liver; type: functional; procedure, shortened: as §4
[14] = test system: Human rhinovirus sp.; test: Minimum drug concentration at which 99% of the rhino virus is inhibited.; type: functional
Procedure, shortened: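 End-point titration with rhinovirus type 15 on human skin fibroblast monolayers. Cells were infected with serial 10-fold virus dilutions and allowed 1 h adsorption at 37 °C. Serial 2-fold compound dilutions were then added and plates incubated at 33 °C. CPE was read daily by light microscopy for at least 1 week, titres as TCD50/mL. ED99 = minimum concentration inhibiting 99% of virus.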

[15] = test system: Human rhinovirus sp.; test: Antirhinovirus activity against rhinovirus serotype 15 which were grown on Ohio HeLa cells; type: functional
[16] = test system: Human rhinovirus sp.; test: Antirhinovirus activity against rhinovirus serotype 2 which were grown on Ohio HeLa cells; type: functional
[17] = test system: Human rhinovirus sp.; test: Antirhinovirus activity against rhinovirus serotype 29 which were grown on Ohio HeLa cells; type: functional
[18] = test system: Human rhinovirus sp.; test: Antirhinovirus activity against rhinovirus serotype 39 which were grown on Ohio HeLa cells; type: functional
[19] = test system: Human rhinovirus sp.; test: Antirhinovirus activity against rhinovirus serotype 41 which were grown on Ohio HeLa cells; type: functional
[20] = test system: Human rhinovirus sp.; test: Antirhinovirus activity against rhinovirus serotype 63 which were grown on Ohio HeLa cells; type: functional
[21] = test system: Human rhinovirus sp.; test: Antirhinovirus activity against rhinovirus serotype 85 which were grown on Ohio HeLa cells; type: functional
[22] = test system: Human rhinovirus sp.; test: Antirhinovirus activity against rhinovirus serotype 89 which were grown on Ohio HeLa cells; type: functional
[23] = test system: Human rhinovirus sp.; test: Antirhinovirus activity against rhinovirus serotype 9 which were grown on Ohio HeLa cells; type: functional
[24] = Therapeutic Index measured as the ratio of CyD50(polio) / ED99(polio) values; type: organism-based; details: enterovirus c; read-out: Therapeutic index 99
Procedure, shortened: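 TI99 = CyD50/ED99 for poliovirus. ED99 came from end-point titration in Vero cells at 37 °C over 3 days. CyD50 came from Vero cell growth: 10⁶ cells were given serial 2-fold compound dilutions in quadruplicate for 6 days at 37 °C, then trypsinized, counted and reseeded, repeated five times. Generation time was calculated per concentration.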

[25] = Therapeutic Index measured as the ratio of CyD50 (rhino) / ED99 (rhino) values.; details: read-out: Therapeutic index 99
Procedure, shortened: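 TI99 = CyD50/ED99 for rhinovirus 15. ED99 came from end-point titration in human skin fibroblasts at 33 °C over 7 days. CyD50 came from fibroblast growth: 10⁶ cells were given serial 2-fold compound dilutions in quadruplicate for 6 days at 37 °C, then counted and reseeded, repeated five times. Generation time was calculated per concentration.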

[26] = test system: Human rhinovirus sp.; test: Antirhinovirus activity against rhinovirus serotype 14 which were grown on Ohio HeLa cells; type: functional
[27] = test system: Human rhinovirus sp.; test: Antirhinovirus activity against rhinovirus serotype 59 which were grown on Ohio HeLa cells; type: functional
[28] = test system: Human rhinovirus sp.; test: Cytotoxic dose at which 50% growth of normal cells is inhibited against rhino virus infection.; type: functional
Procedure, shortened: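 Human skin fibroblasts, 10⁶ cells per flask, given serial 2-fold dilutions in quadruplicate in M-199 with 6% newborn calf serum and held 6 days at 37 °C. Cells were trypsinized, counted in a chamber and reseeded with compound over five repeat cycles. CyD50 = lowest concentration at least doubling cell generation time relative to untreated control.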

[29] = test system: Enterovirus C; test: The ratio of the viral titer of the virus control (reduction factor) to the viral titer in the presence of the maximal non-toxic dose (RF MNTD) of the compound; type: functional; procedure, shortened: as §3

## O=c1c(O)c(-c2ccc(O)c(O)c2)oc2cc(O)cc(O)c12 [QUERCETIN]
[1]
  Revertants/plate: 589
[2]
  Revertants/plate: 1100

## COc1c(-c2ccc(O)cc2)oc2cc(O)c(C)c(C)c2c1=O
[3]
  Reduction factor: 1000000
[4]
  Minimal dose: <2.5 µg/mL
[5]
  ED99: 0.1 µg/mL
[6]
  Max non-toxic dose: >100 µg/mL
[7]
  CC50: > 100 µg/mL
[8]
  Revertants/plate: 9
[9]
  Revertants/plate: 103
[1]
  Revertants/plate: 110
[10]
  Revertants/plate: 94
[11]
  Revertants/plate: 85
[2]
  Revertants/plate: 12
[12]
  Revertants/plate: 10
[13]
  Revertants/plate: 20
[14]
  ED99: 0.5 µg/mL
[15]
  MIC50: 0.088 µg/mL (≈ 0.282 µM)
[16]
  MIC50: 0.044 µg/mL (≈ 0.141 µM)
[17]
  MIC50: 0.078 µg/mL (≈ 0.25 µM)
[18]
  MIC50: 0.088 µg/mL (≈ 0.282 µM)
[19]
  MIC50: 0.088 µg/mL (≈ 0.282 µM)
[20]
  MIC50: 0.074 µg/mL (≈ 0.237 µM)
[21]
  MIC50: 0.076 µg/mL (≈ 0.243 µM)
[22]
  MIC50: 0.5 µg/mL (≈ 1.6 µM)
[23]
  MIC50: 0.156 µg/mL (≈ 0.499 µM)
[24]
  selectivity ratio: > 1000
[25]
  selectivity ratio: > 200
[26]
  MIC50: 0.072 µg/mL (≈ 0.231 µM)
[27]
  MIC50: 0.016 µg/mL (≈ 0.0512 µM)
[28]
  CyD50: 100 µg/mL

## COc1c(-c2ccc(O)cc2)oc2ccc(N)cc2c1=O
[4]
  Minimal dose: 10 µg/mL
[5]
  ED99: 5 µg/mL
[6]
  Max non-toxic dose: 10 µg/mL
[29]
  Reduction factor: 10000
[7]
  CC50: 10 µg/mL (≈ 35.3 µM)
[24]
  selectivity ratio: 2
